# Measurements gathered from unrelated publications.
# Compare with care: the assays were run in different laboratories.
# Target: Activin receptor type-2B (ACVR2B, Homo sapiens, UniProt Q13705)
Compound,assay,setting,remaining binding
O=C(NCCCN1CCOCC1)c1ccc(Nc2nccc(-c3cc4ccccc4s3)n2)cc1,"binding, competition with immobilised ligand",1 µM,89%
N[C@@H]1CCN(c2nccc(-c3cnn4ncccc34)n2)C1,binding,1 µM,100%
CNC(=O)[C@@H]1CC[C@@H](n2c(-c3ccc4cnccc4c3)nc3ccc(C(=O)NCc4cccc(C(N)=O)c4)cc32)C1,"binding, competition with immobilised ligand",1 µM,100%
CC1=C(C#N)C(c2ccc3c(c2)c(NC(=O)c2ccccc2C)nn3C)C(C#N)=C(C)N1,"binding, competition with immobilised ligand",1 µM,100%
COc1ncc2cc3ccccc3nc2c1C#N,"binding, competition with immobilised ligand",5 µM,90%
COc1ccnn2ncc(-c3ccnc(N(C)C)n3)c12,binding,1 µM,100%
CN(C)CC#Cc1ccc(OCCCc2sc(N3CCc4cccc(C(=O)Nc5nc6ccccc6s5)c4C3)nc2C(=O)O)c(F)c1,"cell-free assay, competition with immobilised ligand",1 µM,100%
O=C(c1ccc(Nc2ncc(Cl)c(-c3cc4ccccc4s3)n2)cc1)N1CCC(N2CCCC2)CC1,"binding, competition with immobilised ligand",1 µM,53%
O=C(Nc1cccnn1)N1CC(C/C=C/c2cncc(Oc3ccc(C(F)(F)F)cn3)n2)C1,"cell-free assay, competition with immobilised ligand",1 µM,98%
COc1cnc(Nc2cccc(S(N)(=O)=O)c2)nc1N1CCN(c2ccccc2)C(=O)C1,"binding, competition with immobilised ligand",1 µM,100%
C[C@@H]1CCN(c2nccc(-c3cnn4ncccc34)n2)C1,binding,1 µM,100%
Cc1c[nH]c2nccc(Oc3c(F)cc(Nc4cc(Cl)nc(N)n4)cc3F)c12,"cell-free assay, competition with immobilised ligand",0.1 µM,100%
O=C(NCC1CCOCC1)c1n[nH]cc1NC(=O)c1c(F)cccc1F,"binding, competition with immobilised ligand",1 µM,98%
COc1cc(-c2cn(C3CCc4ccccc4N(CC(F)(F)F)C3=O)nn2)ccc1-n1ccc(C)n1 (centres unmarked),"binding, competition with immobilised ligand",1 µM,100%
CN(C)c1nccc(-c2cnc3ncccn23)n1,binding,1 µM,100%
Cc1cc(C)c(-n2ccn3nc(-c4cccnc4)cc23)cc1NC(=O)c1cc(C#N)cc(S(F)(F)(F)(F)F)c1,"binding, competition with immobilised ligand",0.1 µM,88.7%
CN(c1nccc(-c2cnn3ncccc23)n1)C1CC1,binding,1 µM,100%
FC(F)(F)Oc1cccc(-c2cnc3ccc(-c4ccncc4)nn23)c1,"cell-free assay, competition with immobilised ligand",5 µM,46%
CN(CCCC(F)(F)F)c1nccc(-c2cnn3ncccc23)n1,binding,1 µM,100%
O=C(c1ccc(Nc2nccc(-c3cc4ccccc4s3)n2)cc1)N1CCC(N2CCCC2)CC1,"binding, competition with immobilised ligand",1 µM,88%
